ChEMBL document CHEMBL4825680, “Structure-based discovery of potent and selective small-molecule inhibitors targeting signal transducer and activator of transcription 3 (STAT3)” (Eur J Med Chem, 2021)

What was measured:
MDA-MB-231 = experiment: Antiproliferative activity against human MDA-MB-231 cells; format: functional, cell-based
MGC-803 = experiment: Antiproliferative activity against human MGC-803 cells; format: functional, cell-based
A549 = experiment: Antiproliferative activity against human A549 cells; format: functional, cell-based
[1] = Toxicity in NOD/SCID mouse xenografted with patient-derived breast cancer cells assessed as change in body weight at 5 to 15 mg/kg, ip administered once daily for 20 days; settings: in vivo, 480 h
[2] = Antitumor activity against patient-derived breast cancer cells xenografted in NOD/SCID mouse assessed as tumor growth inhibition at 15 mg/kg, ip administered once daily for 20 days; settings: Homo sapiens, Breast cancer cell line, 480 h, read-out: TGI
[3] = Metabolic stability in human liver microsomes assessed as clearance at 0.1 uM preincubated for 10 mins followed by NADPH addition and measured upto 60 mins by LC-MS/MS analysis; format: ADME, Microsome; settings: 1 h, time <=70 min
Method in brief: (§1)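 Microsomes at 0.33 mg/mL in 0.1 M Tris pH 7.4 with 5 mM MgCl2; compound final 0.1 μM (0.01% DMSO, 0.005% BSA). Preincubated 10 min at 37 °C, then started with 1 mM NADPH. Sampled at 0, 7, 17, 30 and 60 min and quenched with cold methanol. Centrifuged, then analysed by LC-MS/MS.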

[4] = Metabolic stability in human liver microsomes assessed as half life at 0.1 uM preincubated for 10 mins followed by NADPH addition and measured upto 60 mins by LC-MS/MS analysis; format: ADME, Microsome; settings: time <=70 min; method in brief: as §1

IC50 (MDA-MB-231) [µM] | IC50 (MGC-803) [µM] | IC50 (A549) [µM] | Structure (SMILES) | Activity [1] | inhibition in vivo at 15 mg/kg [2] [%] | CLH [3] [mL/min/g] | half-life at 0.1 µM [4] [min]
25.5 | 15.5 | 21.4 | COc1ccc2c(C(=O)Nc3ccc(Br)cc3)cc(-c3ccccc3)nc2c1 |  |  |  | 
> 100 | > 100 | > 100 | COc1ccc2c(C(=O)NCc3ccc(C4CCCCC4)cc3)cc(-c3ccccc3)nc2c1 |  |  |  | 
> 100 | > 100 | > 100 | COc1ccc(NC(=O)c2cc(-c3ccccc3)nc3cc(OC)ccc23)cc1 |  |  |  | 
20.2 | 22.5 | 23.4 | O=C(Cc1cnc2ccccn12)Nc1ccc2c(c1)S(=O)(=O)C=C2 |  |  |  | 
21 | 5.8 | 4.9 | COc1ccc(-c2ccc(NC(=O)c3cc(-c4ccccc4)nc4cc(OC)ccc34)cc2)cc1 |  |  |  | 
> 100 | > 100 | > 100 | COc1ccn2c(C(=O)Nc3ccc(C4CCCCC4)cc3)c(-c3ccccc3)nc2c1 |  |  |  | 
> 100 | > 100 | > 100 | COc1ccc2c(C(=O)Nc3ccc(-c4ccc(C(C)C)cc4)cc3)cc(-c3ccccc3)nc2c1 |  |  |  | 
> 100 | 50.4 | > 100 | COc1ccc2c(C(=O)Nc3ccc(Cl)cc3)cc(-c3ccccc3)nc2c1 |  |  |  | 
5.9 | 4.9 | 4.9 | COc1ccc2c(C(=O)Nc3ccc(C4CCCCC4)cc3)cc(-c3ccccc3)nc2c1 |  |  |  | 
> 100 | 39.6 | 40.9 | CCCCc1ccc(NC(=O)c2cc(-c3ccccc3)nc3cc(OC)ccc23)cc1 |  |  |  | 
10.3 | 2.1 | 5.5 | COc1ccc2c(C(=O)Nc3ccc(-c4ccco4)cc3)cc(-c3ccccc3)nc2c1 |  |  |  | 
> 100 | > 100 | > 100 | CCOC(=O)COc1ccc2c(C(=O)Nc3ccc(C4CCCCC4)cc3)cc(-c3ccccc3)nc2c1 |  |  |  | 
> 100 | > 100 | > 100 | COc1ccc2c(C(=O)Nc3ccc(-c4ccc5cc[nH]c5c4)cc3)cc(-c3ccccc3)nc2c1 |  |  |  | 
> 100 | > 100 | > 100 | O=C(O)COc1ccc2c(C(=O)Nc3ccc(C4CCCCC4)cc3)cc(-c3ccccc3)nc2c1 |  |  |  | 
1 | 0.5 | 0.7 | COc1ccc(-c2ccn3c(CC(=O)Nc4ccc5c(c4)S(=O)(=O)C=C5)c(-c4ccccc4)nc3c2)cc1 |  |  |  | 
50 | 14.6 | 16.6 | O=C(NCc1ccc(C2CCCCC2)cc1)c1cc(-c2ccccc2)nc2cc(O)ccc12 |  |  |  | 

IC50 (MDA-MB-231) [µM] | IC50 (MGC-803) [µM] | IC50 (A549) [µM] | Structure (SMILES) | Activity [1] | inhibition in vivo at 15 mg/kg [2] [%] | CLH [3] [mL/min/g] | half-life at 0.1 µM [4] [min]
> 100 | > 100 | > 100 | CCOC(=O)COc1ccc2c(C(=O)NCc3ccc(C4CCCCC4)cc3)cc(-c3ccccc3)nc2c1 |  |  |  | 
2 | 5.6 | 5 | CN(CC(=O)N(Cc1ccc(C2CCCCC2)cc1)c1ccc(C(=O)O)c(O)c1)S(=O)(=O)c1c(F)c(F)c(F)c(F)c1F | Non-Toxic | 63.6 |  | 
20.2 | 15.6 | 15.6 | COc1ccc2c(C(=O)Nc3ccc(-c4ccc(SC)cc4)cc3)cc(-c3ccccc3)nc2c1 |  |  |  | 
10 | 5.9 | 5.8 | O=C(Nc1ccc(C2CCCCC2)cc1)c1cc(-c2ccccc2)nc2ccccc12 |  |  |  | 
10.8 | 15 | 15 | COc1ccc2c(C(=O)Nc3ccc(-c4cccs4)cc3)cc(-c3ccccc3)nc2c1 |  |  |  | 
5.3 | 4.8 | 4.3 | COc1ccc2c(C(=O)Nc3ccc(-c4cc5ccccc5o4)cc3)cc(-c3ccccc3)nc2c1 |  |  |  | 
> 100 | > 100 | > 100 | O=C(Nc1ccc(C2CCCCC2)cc1)c1cc(-c2ccccc2)nc2cc(O)ccc12 |  |  |  | 
5.3 | 2.6 | 3 | COc1ccc2c(C(=O)Nc3ccc(-c4ccccc4)cc3)cc(-c3ccccc3)nc2c1 |  |  |  | 
> 100 | > 100 | > 100 | O=C(O)COc1ccc2c(C(=O)NCc3ccc(C4CCCCC4)cc3)cc(-c3ccccc3)nc2c1 |  |  |  | 
> 100 | > 100 | > 100 | COc1ccc2c(C(=O)Nc3ccc(C)cc3)cc(-c3ccccc3)nc2c1 |  |  |  | 
> 100 | > 100 | > 100 | COc1ccc2c(C(=O)Nc3ccc(C(C)C)cc3)cc(-c3ccccc3)nc2c1 |  |  |  | 
> 100 | > 100 | > 100 | COc1ccc2c(C(=O)Nc3ccc(F)cc3)cc(-c3ccccc3)nc2c1 |  |  |  | 
11.2 | 40.4 | 29.9 | COc1ccc2c(C(=O)Nc3ccc(-c4ccc(F)cc4)cc3)cc(-c3ccccc3)nc2c1 |  |  |  | 
> 100 | 20.1 | > 100 | O=C(NCc1ccc(C2CCCCC2)cc1)c1cc(-c2ccccc2)nc2ccccc12 |  |  |  | 
> 100 | 64.8 | > 100 | COc1ccc2c(C(=O)Nc3ccc(-c4cccnc4)cc3)cc(-c3ccccc3)nc2c1 |  |  |  | 

Structure (SMILES) | IC50 (MDA-MB-231) [µM] | IC50 (MGC-803) [µM] | IC50 (A549) [µM] | Activity [1] | inhibition in vivo at 15 mg/kg [2] [%] | CLH [3] [mL/min/g] | half-life at 0.1 µM [4] [min]
Cn1cc(-c2ccn3c(CC(=O)Nc4ccc5c(c4)S(=O)(=O)C=C5)c(-c4ccccc4)nc3c2)cn1 | 1.4 | 0.7 | 0.8 |  |  |  | 
COc1ccn2c(CC(=O)Nc3ccc4c(c3)S(=O)(=O)C=C4)c(-c3cccs3)nc2c1 | 1.4 | 1.3 | 1.1 |  |  |  | 
COc1ccc2nc(-c3ccccc3)c(CC(=O)Nc3ccc4c(c3)S(=O)(=O)C=C4)n2c1 | 2.1 | 1.7 | 1.2 |  |  |  | 
COc1ccn2c(CC(=O)Nc3ccc(-c4ccco4)cc3)c(-c3ccccc3)nc2c1 | 10 | 2.5 | 6.6 |  |  |  | 
Cc1ccc(-c2nc3ccccn3c2CC(=O)Nc2ccc3c(c2)S(=O)(=O)C=C3)cc1 | 4.1 | 2.7 | 5.5 |  |  |  | 
COc1ccn2c(CC(=O)Nc3ccc(C4CCCCC4)cc3)c(-c3ccccc3)nc2c1 | 5.4 | 4.7 | 5.6 |  |  |  | 
O=C(Cc1c(-c2ccccc2)nc2cc(Br)ccn12)Nc1ccc2c(c1)S(=O)(=O)C=C2 | 0.9 | 0.9 | 0.8 |  |  |  | 
Cc1ccn2c(CC(=O)Nc3ccc4c(c3)S(=O)(=O)C=C4)c(-c3ccccc3)nc2c1 | 1.6 | 1 | 0.7 |  |  |  | 
Cc1ccc(-c2nc3ccc(C)cn3c2CC(=O)Nc2ccc3c(c2)S(=O)(=O)C=C3)cc1 | 2.1 | 1.8 | 0.9 |  |  |  | 
COc1ccn2c(CC(=O)Nc3ccc4c(c3)S(=O)(=O)C=C4)c(-c3ccc(S(C)(=O)=O)cc3)nc2c1 | 5.8 | 6.4 | 5.8 |  |  |  | 
O=C(Cc1c(-c2ccccc2)nc2cc(-c3ccccc3)ccn12)Nc1ccc2c(c1)S(=O)(=O)C=C2 | 2.4 | 1.7 | 1.1 |  |  |  | 
COc1ccn2c(CC(=O)Nc3ccc4c(c3)S(=O)(=O)C=C4)c(-c3ccc4ccccc4c3)nc2c1 | 1.4 | 1.5 | 1 |  |  |  | 
Cc1ccc2nc(-c3ccc(C#N)cc3)c(CC(=O)Nc3ccc4c(c3)S(=O)(=O)C=C4)n2c1 | 2 | 2.4 | 2.5 |  |  |  | 
Cc1ccc2nc(-c3ccc(Cl)cc3)c(CC(=O)Nc3ccc4c(c3)S(=O)(=O)C=C4)n2c1 | 2 | 1.6 | 1.2 |  |  |  | 
O=C(Nc1nnc(-c2ccco2)o1)c1cc(-c2ccccc2)nc2ccccc12 | 18.2 | 7.43 | 11.6 | Non-Toxic |  |  | 
COc1cccn2c(CC(=O)Nc3ccc4c(c3)S(=O)(=O)C=C4)c(-c3ccccc3)nc12 | 2.2 | 1.7 | 1 |  |  |  | 
CS(=O)(=O)c1ccc(-c2nc3ccccn3c2CC(=O)Nc2ccc3c(c2)S(=O)(=O)C=C3)cc1 | 6.4 | 6.9 | 7.5 |  |  |  | 
COc1ccn2c(CC(=O)Nc3ccc4c(c3)S(=O)(=O)C=C4)c(-c3ccc(F)cc3)nc2c1 | 5.1 | 0.9 | 1.3 |  |  |  | 
O=C(Cc1c(-c2ccccc2)nc2cc(Cl)ccn12)Nc1ccc2c(c1)S(=O)(=O)C=C2 | 1.1 | 1.3 | 0.7 |  |  |  | 
COc1ccn2c(CC(=O)Nc3ccc4c(c3)S(=O)(=O)C=C4)c(-c3ccc([N+](=O)[O-])cc3)nc2c1 | 4.4 | 2.6 | 1.7 |  |  |  | 
COc1ccn2c(CC(=O)Nc3ccc4c(c3)S(=O)(=O)C=C4)c(-c3ccccc3)nc2c1 | 1.2 | 1 | 0.6 |  |  | 208.4 | 10.1
COc1ccn2c(CC(=O)Nc3ccc(-c4ccccc4)cc3)c(-c3ccccc3)nc2c1 | 10.5 | 3.5 | 3.2 |  |  |  | 
COc1ccn2c(CC(=O)Nc3ccc4c(c3)S(=O)(=O)C=C4)c(-c3ccc(C(F)(F)F)cc3)nc2c1 | 0.7 | 0.4 | 0.4 |  |  | 478 | 4.4
O=C(Cc1c(-c2ccccc2)nc2ccc(Br)cn12)Nc1ccc2c(c1)S(=O)(=O)C=C2 | 2 | 1.5 | 0.8 |  |  |  | 
O=C(Cc1c(-c2ccc([N+](=O)[O-])cc2)nc2ccccn12)Nc1ccc2c(c1)S(=O)(=O)C=C2 | 6.5 | 5.2 | 5.4 |  |  |  | 
